# Screening results (PubChem)
# APP 5'UTR act: activates APP 5'UTR luciferase reporter; SH-SY5Y APP 5'UTR luciferase reporter, luminescence; zero percent = DMSO vehicle wells; activation, % at 2 µM; hit rate 1% among 190,000; AID 1276;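 active = activation above a set limit, based on mean plus 3 SD of controls, cut at about 140% in these data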
# STAT1 blocker: inhibitors of IFN-gamma induced STAT1 signaling; NIH 3T3 STAT1-luciferase reporter, luminescence; inhibition, % at 5.5 µM; hit rate 0.35% among 200,000; AID 920;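 active = inhibition above a set limit, the mean inhibition across all tested compounds plus 3 SD, cut at about 34% in these data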
# NF-kB expr up: compounds increasing NF-kB expression in human neuronal cells; NF-kB reporter expression; stronger effect = higher value; fold change at 12.5 µM; AID 1239; hit rate 1.6% among 190,000; in the data active = fold change above about 3.3
# STAT3 inh: STAT3 signaling inhibition. U3A cells, IL-6 STAT3-luciferase reporter, luminescence; host cell line lacks STAT1. inhibition, % at 5.5 µM. hit rate 0.89% among 190,000;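 active = inhibition above the mean inhibition across all screened compounds plus 3 SD, cut at about 44% in these data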
# STAT3 activator: STAT3 signaling activation | U3A cells, IL-6 STAT3-luciferase reporter, luminescence; 100% = signal with IL-6 EC80 alone | activation (% of control), % at 5.6 µM | hit rate 0.91% among 190,000 | AID 871;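 active = activation above the screen-wide mean of compound activation plus 3 SD, cut at about 130% in these data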
#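 Material: human STAT1-deficient U3A cells with stable STAT3-luciferase reporter / Probe or stimulus: IL-6 stimulus at 33 ng/mL final / Schedule: 1 h compound pre-exposure, 6 h IL-6 stimulation, 37 °C / Technique: luminescence / Read-out basis: percent of IL-6-only median luminescence / Control set: IL-6-only high control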
# STAT1 act: increases IFN-gamma driven STAT1 reporter signal | activation (% of control), % at 5.5 µM | AID 932 | hit rate 2.6% among 200,000 | NIH 3T3 STAT1-luciferase reporter, luminescence; 100% = IFN-gamma alone, no compound;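 active = activation above the screen-wide mean activation plus 3 SD, cut at about 130% in these data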
# Hits are given with their value; 0 = inactive; - = no result shown. The list is not random: actives were taken first. Their share in the collection is about 5.1%.
SMILES,APP 5'UTR act,STAT1 blocker,NF-kB expr up,STAT3 inh,STAT3 activator,STAT1 act
Cc1ccc(CCC(=O)Nc2ccccc2F)s1,0,0,0,0,0,137
CCOC(=O)c1csc(NC(=O)c2ccccc2)n1,144,0,3.6,0,0,136
CC(=O)c1c(C)[nH]c(C(=O)OCc2c(F)cccc2Cl)c1C,0,0,0,0,0,0
N/C(=N\OC(=O)c1ccc2c(c1)OCO2)c1cccnc1,0,0,3.5,0,0,0
c1ccc(-c2noc(-c3ccco3)n2)nc1,192,0,0,0,0,137
Nc1nc2nccc(-c3cccnc3)n2n1,0,0,0,0,0,0
COc1ccc(N2C(=S)NC3N2C(=S)NC3(C)c2ccccc2)cc1 (stereo not given),0,0,6.68,0,0,0
COc1ccc(CNC(=O)c2coc(=O)c3ccccc23)c(OC)c1,0,0,0,0,0,0
CCC(C)(C)n1nnnc1CN1CCN(c2ccc(OC)cc2)CC1,0,0,0,0,0,0
O=C1c2ccccc2C(=O)N1c1cccc(-c2nc3ccccc3o2)c1,0,0,0,0,0,0
O=C(Nc1ccccc1)c1ccc(-c2ccccc2)s1,0,0,0,0,0,137
CCCN1CCN(C(=O)c2nn(-c3ccc(OC)cc3)c(=O)c3c2c2ccccc2n3C)CC1,0,0,0,0,0,0
O=C(Nc1nc2ccccc2s1)c1cnccn1,0,0,4.01,0,0,0
Cn1cc(CNCc2ccc(OC(F)(F)F)cc2)c(-c2ccc3c(c2)OCCO3)n1,0,0,0,56,0,0
Cc1ccc(NC(=O)CCOc2ccccc2C)cc1F,0,0,0,0,0,0
O=C1c2ccccc2C(=O)N1CCSc1ccccc1,0,0,0,0,0,138
COc1ccc(/C=C/C(=O)NCC(=O)N2CCC(N(C)CCN3CCOCC3)CC2)cc1OC,0,0,0,0,0,0
CC1CN(S(=O)(=O)c2ccc(C(=O)Nc3nc(-c4cc5ccccc5o4)cs3)cc2)CC(C)O1 (stereo not given),0,0,0,0,0,0
COc1ccc(OC)c(C(=O)COC(=O)c2cccnc2Cl)c1,0,0,0,0,0,0
CC(=O)Oc1ccc(N2C(=O)C3C4C=CC(CC4)C3C2=O)cc1[N+](=O)[O-] (stereo not given),0,0,0,0,0,0
O=C(N/N=C/c1ccccn1)c1ccc([N+](=O)[O-])cc1,0,0,0,0,0,133
COc1ccc(C(=O)NCCSc2ccccc2)cc1OC,0,0,0,0,0,134
COC(=O)c1ccc(CNC(=O)COC(=O)Cc2ccsc2)cc1,0,0,0,0,0,0
COc1ccc(NC(=O)/C=C/c2cccc(F)c2)cn1,135,0,3.8,0,0,147
O=C(Nc1ccc(C(=O)N2CCOCC2)cc1)Nc1cccc2ccccc12,0,0,0,0,0,0
SMILES,APP 5'UTR act,STAT1 blocker,NF-kB expr up,STAT3 inh,STAT3 activator,STAT1 act
O=[N+]([O-])c1nn(-c2ccc3c(c2)OCCO3)n(O)c1=Nc1ccc(Cl)cc1,0,0,0,0,0,0
CCOc1ccc(NC(=O)CSCc2cnn(-c3ccccc3)c2-n2cccc2)cc1,0,0,0,0,0,0
Cc1ccc(O)c(C(=O)CC(=O)c2cccc(F)c2)c1,0,0,0,0,0,130.2
O=C(O)CCc1nc(-c2cccs2)no1,0,0,0,0,0,0
CC(C)c1ccc(OCc2cccc(C(=O)N/N=C/c3cccnc3)c2)cc1,0,36,0,57,0,0
Cc1ccc(-n2[nH]c(C)c(/C=N/Nc3ccc([N+](=O)[O-])cc3[N+](=O)[O-])c2=O)cc1C,0,0,0,0,0,0
CCOC(=O)C1=C(NC(=S)NC(=O)c2ccccc2)c2ccccc2CC1(C)CC (stereo not given),0,0,0,0,0,0
Cn1c(=N)n(CC(=O)c2cccs2)c2ccccc21,160,0,3.9,0,137,134
Cc1ccccc1-c1nnc(SCc2ccccc2F)o1,142,0,6.4,0,0,148
Cc1ccsc1/C=N/n1c(-c2ccccn2)n[nH]c1=S,0,0,0,0,0,0
CCCc1ccc(OCc2ccc(C(=O)NCc3cccnc3)o2)c(OC)c1,0,0,0,0,0,0
Cc1ccc(-c2nnc(N)s2)cc1,0,0,0,0,0,0
CC(C)c1ccc(Nc2ncccc2C(=O)O)cc1,140,0,0,0,0,143
COc1ccc(-c2nnc(SCC#N)o2)cc1,0,0,0,0,0,0
COc1cc(/C=N/Nc2cccc3cccnc23)cc(OC)c1O,0,0,0,0,0,0
Cc1ccc(C(=O)Nc2ncc3c(Cl)cccc3n2)cc1,141,0,0,63,0,0
COc1cc(OC)cc(-c2cc(NC(C)=O)n[nH]2)c1,0,0,0,0,0,0
O/N=C/c1ccn(-c2ccc(Br)cc2)c1,0,0,0,0,0,131
O=C(CCN1C(=O)c2ccccc2C1=O)Nc1nc2ccccc2s1,-,0,0,0,0,0
O=C(Nc1nc(-c2cccs2)cs1)c1cc2ccccc2oc1=O,0,0,0,0,0,0
CCOC(=O)C1CCN(CCC(=O)Nc2ccc(F)cc2)CC1,0,0,0,0,0,0
Cc1cc(CNC(=O)CC2C(=O)NCCN2Cc2ccccc2C(F)(F)F)on1 (stereo not given),0,0,0,0,0,0
CC1CCc2c(C(=O)Nc3nccs3)csc2C1 (stereo not given),0,0,4.12,0,0,0
O=C(C[n+]1ccccc1)N/N=C/c1ccc(F)cc1,0,0,0,0,0,0
Cc1ccc(OCCSc2nc(N)cc(N)n2)cc1,0,0,0,0,0,138
SMILES,APP 5'UTR act,STAT1 blocker,NF-kB expr up,STAT3 inh,STAT3 activator,STAT1 act
Cc1ccc([N+](=O)[O-])cc1N=Nc1c(-c2ccc([N+](=O)[O-])cc2)[nH]n(C(N)=S)c1=O,0,35.0,0,45.5,0,0
O=[N+]([O-])c1ccccc1CN1CCN(Cc2c[nH]c3ccccc23)CC1,0,0,0,0,134.8,0
CC1CN(C(=O)c2ccc(COc3ccc(C(C)C)cc3)o2)CC(C)O1 (stereo not given),0,0,0,0,133.0,129.1
CC1(C)CC2CC(C)(CN2S(=O)(=O)c2ccc(C(=O)Nc3ccc(S(=O)(=O)N4CCOCC4)cc3)cc2)C1 (stereo not given),0,0,0,0,0,0
O=C(O)/C=C/c1cnc2ccccc2n1,0,0,0,0,0,0
CC(=O)Nc1cccc(-c2cn3ccc(C)cc3n2)c1,0,0,4.2,0,0,129
N#Cc1cc2c(nc1SCC(=O)Nc1nccs1)CCCCC2,194.6,0,0,0,0,0
CCOc1ccc(OCc2cccc(C(=O)N/N=C/c3cccnc3)c2)cc1,0,62,0,96,0,0
O=C(O)C(=O)Cc1c[nH]c2ccccc12,0,0,0,0,133,0
CN(C(=O)c1ccco1)c1nc2c(s1)CCCC2,162,0,4.1,0,0,130
